These results are taken from ChEMBL document CHEMBL3352666, “Human Toll-like receptor 8-selective agonistic activities in 1-alkyl-1H-benzimidazol-2-amines” (J Med Chem, 2014).

Active and inactive are the calls of the source. The rule behind the calls is not given here.

What all share (assay type): cell-based
The target of assay [1] is T1, Toll-like receptor 7 (Homo sapiens) (UniProt Q9NYK1).
T1 sequence (whole entry): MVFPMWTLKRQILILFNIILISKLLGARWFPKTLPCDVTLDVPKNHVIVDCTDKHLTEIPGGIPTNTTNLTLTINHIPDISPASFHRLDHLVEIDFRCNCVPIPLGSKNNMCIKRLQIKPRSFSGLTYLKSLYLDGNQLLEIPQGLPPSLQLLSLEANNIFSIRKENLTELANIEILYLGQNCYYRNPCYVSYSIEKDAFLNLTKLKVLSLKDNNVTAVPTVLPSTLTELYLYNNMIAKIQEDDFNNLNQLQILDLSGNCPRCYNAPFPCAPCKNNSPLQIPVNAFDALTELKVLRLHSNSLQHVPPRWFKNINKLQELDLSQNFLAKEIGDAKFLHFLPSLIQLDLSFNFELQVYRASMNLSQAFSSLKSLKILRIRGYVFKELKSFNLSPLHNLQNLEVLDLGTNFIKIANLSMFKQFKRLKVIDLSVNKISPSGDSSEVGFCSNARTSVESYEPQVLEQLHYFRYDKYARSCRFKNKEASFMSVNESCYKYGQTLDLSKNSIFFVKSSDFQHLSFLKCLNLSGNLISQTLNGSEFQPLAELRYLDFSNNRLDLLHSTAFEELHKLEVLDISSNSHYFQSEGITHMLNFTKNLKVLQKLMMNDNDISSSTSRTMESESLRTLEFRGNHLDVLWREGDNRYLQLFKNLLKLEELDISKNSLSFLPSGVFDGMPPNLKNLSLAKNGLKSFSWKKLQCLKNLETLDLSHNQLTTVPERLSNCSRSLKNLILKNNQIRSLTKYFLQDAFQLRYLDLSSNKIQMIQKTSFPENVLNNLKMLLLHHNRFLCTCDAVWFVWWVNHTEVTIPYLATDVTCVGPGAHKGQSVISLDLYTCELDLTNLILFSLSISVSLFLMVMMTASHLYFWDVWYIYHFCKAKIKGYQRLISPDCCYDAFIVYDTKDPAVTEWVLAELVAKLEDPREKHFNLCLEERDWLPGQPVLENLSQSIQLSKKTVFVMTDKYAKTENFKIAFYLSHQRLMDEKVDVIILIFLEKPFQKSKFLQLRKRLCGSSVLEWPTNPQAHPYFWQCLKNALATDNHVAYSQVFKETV
The experiment in a line: Agonist activity at human TLR7 stably expressed in HEK293 cells co-expressing secreted alkaline phosphatase assessed as NF-kappaB induction by liquid handler-assisted reporter gene assay. The method, boiled down:
(§1)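 HEK293 reporter cells stably co-transfected with the respective human TLR or NOD receptor plus NF-κB/AP-1-driven secreted alkaline phosphatase, kept in selection medium. About 10^5 cells/ml were incubated with graded concentrations of test compound in 384-well format. Supernatant sAP was read colorimetrically at 620 nm with an alkaline phosphatase-specific chromogen in detection medium.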
Background: In a reporter assay the amount or activity of a reporter protein is the signal.

The target in assay [2] is T2, Nucleotide-binding oligomerization domain-containing protein 1 (Homo sapiens, UniProt Q9Y239).
T2 sequence (Q9Y239 whole entry): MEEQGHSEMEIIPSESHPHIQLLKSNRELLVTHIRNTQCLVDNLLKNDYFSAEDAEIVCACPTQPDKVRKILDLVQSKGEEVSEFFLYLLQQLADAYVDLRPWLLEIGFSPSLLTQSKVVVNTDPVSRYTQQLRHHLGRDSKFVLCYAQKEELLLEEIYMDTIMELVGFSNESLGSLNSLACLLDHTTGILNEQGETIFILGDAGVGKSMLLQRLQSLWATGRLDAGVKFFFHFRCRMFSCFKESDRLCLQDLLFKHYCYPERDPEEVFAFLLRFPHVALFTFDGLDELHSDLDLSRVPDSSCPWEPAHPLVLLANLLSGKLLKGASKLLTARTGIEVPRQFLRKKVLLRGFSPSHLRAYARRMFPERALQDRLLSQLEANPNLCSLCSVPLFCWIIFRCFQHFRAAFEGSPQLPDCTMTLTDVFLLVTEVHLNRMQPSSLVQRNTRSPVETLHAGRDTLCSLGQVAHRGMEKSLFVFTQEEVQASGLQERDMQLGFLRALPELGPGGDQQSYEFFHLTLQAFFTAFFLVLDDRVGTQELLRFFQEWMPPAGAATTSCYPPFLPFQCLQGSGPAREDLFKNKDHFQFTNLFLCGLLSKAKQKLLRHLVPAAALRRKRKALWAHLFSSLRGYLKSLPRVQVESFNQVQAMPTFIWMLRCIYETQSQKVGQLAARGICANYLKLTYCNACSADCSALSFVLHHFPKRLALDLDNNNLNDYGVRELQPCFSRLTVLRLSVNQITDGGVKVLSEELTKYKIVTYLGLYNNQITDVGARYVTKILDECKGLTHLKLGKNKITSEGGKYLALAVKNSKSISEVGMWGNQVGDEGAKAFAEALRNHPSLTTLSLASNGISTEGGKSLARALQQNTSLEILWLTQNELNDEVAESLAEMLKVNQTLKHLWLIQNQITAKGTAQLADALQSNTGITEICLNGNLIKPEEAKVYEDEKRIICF
The experiment in a line: Antagonist activity at human NOD1 stably expressed in HEK293 cells co-expressing secreted alkaline phosphatase assessed as NF-kappaB induction by liquid handler-assisted reporter gene assay.

For assay [3], the target named is Nucleotide-binding oligomerization domain-containing protein 2 (Homo sapiens, UniProt Q9HC29). The experiment in a line: Antagonist activity at human NOD2 stably expressed in HEK293 cells co-expressing secreted alkaline phosphatase assessed as NF-kappaB induction by liquid handler-assisted reporter gene assay.
Assay [4] addresses T3, Nucleotide-binding oligomerization domain-containing protein 1 (Homo sapiens) (UniProt Q9Y239).
T3 sequence (whole entry): T2 sequence (Q9Y239 whole entry)
Kind of assay: Agonist activity at human NOD1 stably expressed in HEK293 cells co-expressing secreted alkaline phosphatase assessed as NF-kappaB induction by liquid handler-assisted reporter gene assay. The essentials:
as §1

Sequence of Nucleotide-binding oligomerization domain-containing protein 2 (Q9HC29 whole entry, the tested form may be a part): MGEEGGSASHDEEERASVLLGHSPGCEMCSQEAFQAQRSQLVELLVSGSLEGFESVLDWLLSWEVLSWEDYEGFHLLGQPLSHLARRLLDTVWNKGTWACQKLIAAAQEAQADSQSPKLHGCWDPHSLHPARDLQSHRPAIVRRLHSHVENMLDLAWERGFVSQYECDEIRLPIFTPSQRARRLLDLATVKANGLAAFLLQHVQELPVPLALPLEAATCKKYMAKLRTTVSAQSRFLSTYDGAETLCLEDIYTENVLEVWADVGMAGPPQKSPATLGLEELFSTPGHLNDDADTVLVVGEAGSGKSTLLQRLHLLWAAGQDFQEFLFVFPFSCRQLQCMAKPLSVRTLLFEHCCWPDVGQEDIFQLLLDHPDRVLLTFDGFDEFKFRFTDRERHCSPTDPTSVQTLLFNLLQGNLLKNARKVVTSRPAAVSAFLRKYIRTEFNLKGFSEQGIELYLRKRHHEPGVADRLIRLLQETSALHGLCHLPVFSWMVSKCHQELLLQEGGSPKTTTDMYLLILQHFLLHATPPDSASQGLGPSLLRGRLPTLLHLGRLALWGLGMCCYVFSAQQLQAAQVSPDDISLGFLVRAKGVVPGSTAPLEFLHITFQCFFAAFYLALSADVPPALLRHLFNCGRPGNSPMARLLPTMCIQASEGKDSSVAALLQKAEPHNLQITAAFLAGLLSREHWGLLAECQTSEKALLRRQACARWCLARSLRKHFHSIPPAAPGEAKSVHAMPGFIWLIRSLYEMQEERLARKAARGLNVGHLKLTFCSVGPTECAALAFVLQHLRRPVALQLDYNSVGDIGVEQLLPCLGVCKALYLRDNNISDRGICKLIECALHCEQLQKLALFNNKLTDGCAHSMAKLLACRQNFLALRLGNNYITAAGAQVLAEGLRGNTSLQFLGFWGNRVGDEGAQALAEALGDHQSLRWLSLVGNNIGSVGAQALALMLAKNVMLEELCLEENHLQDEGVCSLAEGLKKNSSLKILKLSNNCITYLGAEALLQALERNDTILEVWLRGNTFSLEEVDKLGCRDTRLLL

For `CCCCCn1c(NC(C)=O)nc2ccccc21`, the outcome in assay [1] and in assay [4] was inactive. In addition, the IC50 in assay [2] and in assay [3] was over 10 µM each time.

With `CCCCCn1c(N)nc2c(-c3ccccc3)cccc21`, the result in assay [1] and in assay [4] was inactive. The IC50 in assay [2] and in assay [3] was over 10 µM throughout.

With `CCCCCn1c(N)nc2c(Br)cccc21`, the result in assay [1] and in assay [4] was inactive.

Consider `CCCCOC(=O)n1c(N)nc2ccccc21`, for which the result in assay [1] and in assay [4] was inactive.

Take `Nc1nc2ccccc2n1Cc1ccccc1`: the outcome in assay [1] and in assay [4] was inactive.

Regarding `CCCCC1C(N)=Nc2ccccc21.Cl` (centres undefined), the result in assay [1] and in assay [4] was inactive.

Turning to `CCCCCn1c(N)nc2cc3ccccc3cc21`, the result in assay [1] and in assay [4] was inactive. In addition, the IC50 in assay [2] and in assay [3] was over 10 µM throughout.

Consider `CCCCCn1c(N)nc2c(Cl)cccc21`, for which the result in assay [1] and in assay [4] was inactive.

With `CCCCCn1c(N)nc2c(OCc3ccccc3)cccc21`, the outcome in assay [1] and in assay [4] was inactive. Further, the IC50 in assay [2] and in assay [3] was over 10 µM in each case.

As to `CCCCCn1c(N)nc2ccc3ccccc3c21`, the result in assay [1] and in assay [4] was inactive. Further, the IC50 in assay [2] and in assay [3] was over 10 µM throughout.

Consider `CCCCCn1c(N)nc2c(C(F)(F)F)cccc21`, for which the outcome in assay [1] and in assay [4] was inactive.

Consider `CCCCCn1c(N)nc2c(C)cccc21`, for which the outcome in assay [1] and in assay [4] was inactive.

Regarding `CCCCCn1c(N)nc2ncccc21`, the outcome in assay [1] and in assay [4] was inactive.

In the case of `CCCCCn1c(N)nc2ccncc21`, the result in assay [1] and in assay [4] was inactive.

For the compound `CCCCCn1c(N)nc2c([N+](=O)[O-])cccc21`, the outcome in assay [1] and in assay [4] was inactive.

Turning to `CCCCCn1c(N)nc2c(F)cccc21`, the outcome in assay [1] and in assay [4] was inactive.

For the compound `CCCCCn1c(N)nc2c(Cc3ccccc3)cccc21`, the result in assay [1] and in assay [4] was inactive. In addition, the 50% inhibitory concentration (IC50) in assay [2] and in assay [3] was over 10 µM each time.

Consider `NCc1cccc(Cn2c(N)nc3ccccc32)c1`, for which the outcome in assay [1] and in assay [4] was inactive.

For `CCCCCn1c(N)nc2cnccc21`, the outcome in assay [1] and in assay [4] was inactive.

Take `CCCCCn1c(N)nc2cccnc21`: the result in assay [1] and in assay [4] was inactive.

In the case of `CCCCC1(O)C(N)=Nc2ccccc21` (centres undefined), the result in assay [1] and in assay [4] was inactive.
